Only some compounds are listed: those with a hit (about 2.2% of all), similar ones and a draw of the others.
Wee1 degr inh = inhibitors of human Wee1 degradation. reporter increase, % at 5 µM. HeLa Luc-Wee1K328M stability, luciferase luminescence; 100% = proteasome inhibitor MG132 effect. 1.2% of 220,000 active. AID 1321. P30291;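 active = activation above the mean of all tested compounds plus 3 SD, set per screening run, cut at about 8.8% in these data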;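 note: cells exposed to compound for 20 h before luminescence read; 0% = DMSO alone and 100% = MG132 at 30 µM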
FLuc inhib CS = inhibits firefly luciferase, flagging false hits in luciferase inhibition screens; P08659; ATPLite firefly luciferase biochemical luminescence, 10 min; inhibition, % at 10 µM; 1.5% of 200,000 active; AID 1006;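 active = inhibition above about 50% when tested at 10 µM, limit read from the data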
C8 TRAIL sens = sensitizes caspase-8 expressing cells to TRAIL; NB7+C8 cells + TRAIL, ATPlite viability luminescence; AID 624354; 1% of 360,000 active; inhibition (viability loss, TRAIL sensitization), % at 10 µM;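 active = compounds causing at least 50% loss of cell viability in the single-dose screen, relative to plate controls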
FLuc act counter = affects firefly luciferase, flagging false hits in luciferase stimulation screens. ATPlite luciferase biochemical, luminescence, 10 min; 0 = ATP-free wells, 1 = DMSO control. AID 1027. P08659. 200,000 tested, under 10 active. activation factor at 10 µM;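 active = luciferase activation factor, scaled between plate controls, of at least 2 with compound at 10 µM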
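assay system = Luciferase/luciferin detection reagent, cell-free biochemical luciferase assay | also added = ATP substrate | times = 10 min post-reagent at room temperature | measured by = luminescence from luciferase reaction | measure = luciferase activation, seen as luminescence increase over controls | benchmarks = low control with PBS replacing ATP, high control enzyme plus ATP without compound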
PPC-1+TRAIL kill = kills PPC-1 cancer cells in the presence of TRAIL. PPC-1 cells + TRAIL, ATPLite viability luminescence. cell killing (% activity), % at 4 µM or 5 µM. 0.41% of 220,000 active. AID 1443;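 active = cell killing above 50% in the first pass at 4 µM, then a duplicate retest at 5 µM averaging 50% or more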;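 note: plate controls were cells with TRAIL plus DMSO for no effect and medium-only wells lacking cells for full effect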
PKD1 inh = inhibitors of human PKD1 kinase; inhibition, % (test concentration not listed); Q15139; PKD1 kinase fluorescence polarization assay; 0.056% of 200,000 active; in the data active = inhibition above about 50%
Target sequence (Q15139 whole entry, looked up): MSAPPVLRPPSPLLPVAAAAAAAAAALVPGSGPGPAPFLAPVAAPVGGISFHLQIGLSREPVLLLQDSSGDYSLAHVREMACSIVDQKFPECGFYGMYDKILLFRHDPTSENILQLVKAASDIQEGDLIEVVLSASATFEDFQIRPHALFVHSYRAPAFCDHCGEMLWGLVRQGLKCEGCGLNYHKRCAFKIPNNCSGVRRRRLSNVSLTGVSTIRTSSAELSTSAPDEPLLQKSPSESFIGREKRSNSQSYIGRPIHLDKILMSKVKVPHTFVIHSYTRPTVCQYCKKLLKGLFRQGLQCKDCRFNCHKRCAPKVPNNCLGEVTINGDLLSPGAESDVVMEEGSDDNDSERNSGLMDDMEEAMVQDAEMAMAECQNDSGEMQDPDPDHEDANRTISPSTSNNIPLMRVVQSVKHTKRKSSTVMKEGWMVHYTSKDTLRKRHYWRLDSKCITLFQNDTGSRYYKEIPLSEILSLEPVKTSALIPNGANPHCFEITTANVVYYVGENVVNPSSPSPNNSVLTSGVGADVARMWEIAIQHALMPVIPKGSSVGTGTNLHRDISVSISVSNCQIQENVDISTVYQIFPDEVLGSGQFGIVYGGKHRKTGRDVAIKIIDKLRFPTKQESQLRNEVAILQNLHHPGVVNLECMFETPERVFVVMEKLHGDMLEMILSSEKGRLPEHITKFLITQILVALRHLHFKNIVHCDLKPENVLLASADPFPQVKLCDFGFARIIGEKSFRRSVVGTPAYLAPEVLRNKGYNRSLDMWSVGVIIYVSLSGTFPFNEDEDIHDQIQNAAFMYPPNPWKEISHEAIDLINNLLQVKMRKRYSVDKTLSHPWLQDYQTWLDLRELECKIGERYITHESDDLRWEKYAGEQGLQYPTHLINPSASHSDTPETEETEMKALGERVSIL
* marks the source's active call; other numbers are inactive results; . = no result shown.

SMILES	Wee1 degr inh	FLuc inhib CS	C8 TRAIL sens	FLuc act counter	PPC-1+TRAIL kill	PKD1 inh
Cc1ccc(/C(N)=N/OC(=O)c2ccc(Cl)cc2Cl)cc1	3	75*	67*	0.3	57*	-11
COCc1cnc(C)nc1N	4	-8	3	1.1	41	-8
O/C(=C\c1ccc2ccccc2n1)c1ccc(O)cc1O	1	83*	66*	0.2	48	-4
CC(C)(C)Nc1nc(Oc2ccc(=O)[nH]n2)nc(N2CCOCC2)n1	9.6*	-4	-6	1	-2	3
O=C1C(Cl)=C(N2CCCC2)C(=O)N1c1ccc(F)cc1	.	.	-13	.	.	.
CCOc1cc(/C=C/c2cc(C(=O)O)c3ccccc3n2)ccc1O	1	73*	37	0.3	22	-7
Nc1nonc1NC(=O)CSc1ncccc1C(=O)O	14*	-9	-14	1.1	-6	-12
COc1ccccc1N(Cc1ccccc1)S(=O)(=O)c1cccc(C(=O)Nc2cc(C)ccn2)c1	.	.	61*	.	.	.
Cc1cc(NC(=O)CCC(=O)N(Cc2ccco2)C(C(=O)NCC2CCCO2)c2ccncc2)no1 (configuration not stated)	1	-7	-5	1.1	4	74*
NC1=NC(c2ccccc2)=NC1(NC(=O)c1ccccc1)C(Cl)Cl (configuration not stated)	-2	.	-8	.	-11	.
NNC(=O)c1cn2ccccc2n1	-2	-3	-7	1	28	-8
Cc1ccc(Nc2cc(C)nn2-c2nc(C)cc(C)n2)cc1	-2	-2	6	1	6	-8
COC(=O)c1cccc(NC(=O)c2cc3ccccc3o2)c1	.	.	50*	.	.	.
O=C(NCc1cccs1)c1cc(-c2ccc(O)cc2)on1	-2	.	-1	.	16	.
O=C(CN1CCC(NC(=O)C2CCCCC2)CC1)Nc1ccccc1	.	.	-2	.	.	.
COc1ccccc1C1/C(=C(\O)c2ccc3c(c2)OCCO3)C(=O)C(=O)N1Cc1cccnc1 (configuration not stated)	.	.	23	.	.	.
Cc1ccc(C2CC2c2n[nH]c(=S)n2-c2ccc(Cl)cc2)cc1 (configuration not stated)	3	-11	72*	1.1	-6	-8
COc1ccc(NC(=O)C2CCN(S(=O)(=O)c3cccc4nonc34)CC2)c(OC)c1	.	.	3	.	.	.
NC1=C(Br)C(=O)c2ncccc2C1=O	.	.	95*	.	.	.
C[C@@H]1CN([C@H](C)CO)C(=O)CCCn2cc(nn2)CO[C@H]1CN(C)C(=O)C1CCCCC1	.	.	-6	.	.	.
S=C(c1ccc(-c2ccc(Br)cc2)o1)N1CCOCC1	10*	.	16	.	14	.
CC(NCC(c1ccco1)N1CCCCC1)C(=O)NC1CCCC1 (configuration not stated)	3	74*	5	0.3	2	2
COc1ccc(C(=O)c2c(C(F)(F)F)oc3c2C(=O)c2ccccc2C3=O)cc1OC	-3	4	95*	1	40	-7
Cc1ccc(C)c(NC(=O)c2cc3ccccc3o2)c1	.	.	22	.	.	.
CN(Cc1ccccc1F)C(=O)CNC(=O)Cc1cccc2ccccc12	.	.	-4	.	.	.
SMILES	Wee1 degr inh	FLuc inhib CS	C8 TRAIL sens	FLuc act counter	PPC-1+TRAIL kill	PKD1 inh
Cn1c(=O)c2c(SCC(=O)Nc3ccccc3F)nc(C3CC3)nc2n(C)c1=O	.	.	50*	.	.	.
COc1ccc(C(=O)NCCS(=O)(=O)N2CCCC2)cc1	.	.	0	.	.	.
Nc1ccc(C(=O)OCC(=O)Nc2ccc3c(c2)OCO3)cc1[N+](=O)[O-]	11*	-1	-1	1	16	1
O=C(COc1ccccc1)Nc1ccc(Cl)cc1Cl	-1	50*	.	0.5	10	-9
CCOc1cc(-c2nc(-c3ccc(OC)cc3)no2)cc(OCC)c1OCC	2	-8	-8	1.1	-1	-18
CC(C)n1c(NCc2cccs2)nc2ccccc21	8.8*	0	-1	1	-7	-13
Cc1ccc(C2=NN(S(=O)(=O)c3ccccc3)C(c3ccccc3O)C2)cc1 (configuration not stated)	0	-2	2	1	-14	-6
Cc1ccc(CNS(=O)(=O)c2cc3c4c(c2)CCN4C(=O)CC3)cc1	.	.	-6	.	.	.
COC(=O)CSc1nnc(NC(=O)/C=C\c2ccc3c(c2)OCO3)s1	0	-3	53*	1	33	0
CCOC(=O)C1CCN(c2c(NCc3ccc(C(=O)N(C)Cc4ccccc4)cc3)c(=O)c2=O)CC1	-2	-2	0	1	4	4
O=C(Nc1cccnc1)c1cc(-c2ccc(Br)cc2)on1	-2	27	25	0.7	8	-8
O=C(N/N=C/c1sc(=O)n(-c2ccccc2)c1Cl)c1ccccc1	5	67*	41	0.3	30	2
CC(=NOC(=O)c1ccc(F)cc1)c1nccs1	.	.	-24	.	.	.
Cc1cc(F)ccc1S(=O)(=O)N1CCCOC1CNC(=O)C(=O)NCc1ccco1 (configuration not stated)	9.1*	-5	6	1.1	13	-10
Nc1ccc(-c2ncc(-c3ccccc3)o2)cc1	.	.	52*	.	.	.
CC(C)c1ccc(N=C2N=C(N)c3ccccc32)cc1	-2	.	57*	.	40	.
COc1ccc(C(=O)NCC(=O)OCC(=O)NC2CCCCCC2)cc1	.	.	-8	.	.	.
COc1ccc(-c2ccnc3nc(N4CCOCC4)nn23)cc1	-4	-6	-22	1.1	26	0
N/C(=N\OC(=O)c1cccc(Cl)c1)c1ccccn1	-2	91*	56*	0.1	40	8
CCOc1cccc2sc(N(CCCN(C)C)C(=O)c3ccc(S(=O)(=O)N(C)Cc4ccccc4)cc3)nc12	.	.	51*	.	.	.
CCOc1cccc2sc(N(CCCN(C)C)C(=O)c3ccc(S(=O)(=O)N(CC)Cc4ccccc4)cc3)nc12	.	.	45	.	.	.
C=CCNc1nc2ccccc2nc1NS(=O)(=O)c1ccc(Cl)cc1	.	.	-12	.	.	.
CCOc1ccc(NC(C(=O)Nc2cccc(C(C)=O)c2)c2ccccc2)cc1 (configuration not stated)	1	-7	-27	1.1	3	-2
COc1cc(/C=C/c2ccc3c([N+](=O)[O-])cccc3n2)ccc1OCC(=O)O	3	.	19	.	23	.
COc1ccc(Cc2nc(-c3cccs3)no2)cc1	8.9*	0	-12	1	16	9
CC[C@@H](C)C(NC(=O)OC(C)(C)C)c1cn([C@@H](CCCCNC(=O)OC(C)(C)C)C(=O)N2CCN(C(=O)OC(C)(C)C)CC2)nn1 (some centres not stated)	0	-5	-18	1	-4	8

Compound activity as filed in PubChem BioAssay.
